Screening results deposited in PubChem BioAssay by several laboratories.
In the library only some 4% were active in any assay of this set; here they are far more common.
MPTP block: inhibitors of mitochondrial permeability transition pore. inhibition, % at 10 µM. AID 602449. isolated mouse mitochondria, Ca2+ swelling absorbance, 30 min. hit rate 1.4% among 360,000;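 active = inhibition of 50% or more, scaled per plate between neutral and stimulator controls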;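 note: 0% = DMSO wells given calcium and 100% = 1 mM EGTA wells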
TAAR1 ag: agonists of human TAAR1; Q96RJ0; CHO RD-HGA16 TAAR1, Fluo-8 calcium fluorescence; vehicle wells 0%, saturating PEA agonist 100%; activation, % at 3 µM; hit rate 0.99% among 360,000; AID 624467;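 active = activation above the mean activation of all test compounds in the run plus 3 SD, cut at about 38% in these data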
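Assay system – CHO-derived RD-HGA16 cells with stable Gα16 and human TAAR1 · Compound dosing – one-point dosing at 3 µM (nominal) · Incubation – 17-24 h seeding, 75 min 37 °C dye, 30 min RT · Measured by – kinetic Fluo-8 calcium fluorescence · Control set – DMSO vehicle as 0%, PEA at EC100 as 100% · Repeats – single well for each compound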
GPR7 antagonist: blocks human GPR7 receptor signaling | hit rate 1.1% among 290,000 | inhibition, % at 4.4 µM | GPR7-expressing cells, fluorescence antagonist assay | AID 1861 | P48145; in the data active = inhibition above about 16%, passing the limit was not always enough;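 note: cells stimulated with the agonist NPW; 0% = agonist with vehicle and 100% = vehicle without agonist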
TAAR1 antagonist: antagonists of human TAAR1. hit rate 1.5% among 360,000. inhibition, % at 3 µM. AID 624466. CHO RD-HGA16 TAAR1, Fluo-8 calcium fluorescence, antagonist;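 active = inhibition above a per-plate cutoff, the mean inhibition of test compounds on that plate plus 3 SD, cut at about 49% in these data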;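 note: 0% = DMSO plus EC80 beta-PEA response and 100% = DMSO alone without agonist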
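Assay system: CHO-derived RD-HGA16 cells stably expressing human TAAR1 plus Gα16. Timing: 140 s kinetic read after compound, 140 s after agonist. Technique: kinetic Fluo-8 calcium fluorescence measurement. Measure: % inhibition of agonist calcium response.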
DAGLB inhibitor: blocks human DAGLB lipase activity. Q8NCG7. HEK293T DAGLB membrane lysate, EnzChek fluorogenic substrate. inhibition, % at 5.17 µM. hit rate 0.059% among 340,000; in the data active = inhibition above about 34%;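 note: 0% = enzyme with vehicle and 100% = wells lacking enzyme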
Target sequence (Q8NCG7 whole entry, looked up): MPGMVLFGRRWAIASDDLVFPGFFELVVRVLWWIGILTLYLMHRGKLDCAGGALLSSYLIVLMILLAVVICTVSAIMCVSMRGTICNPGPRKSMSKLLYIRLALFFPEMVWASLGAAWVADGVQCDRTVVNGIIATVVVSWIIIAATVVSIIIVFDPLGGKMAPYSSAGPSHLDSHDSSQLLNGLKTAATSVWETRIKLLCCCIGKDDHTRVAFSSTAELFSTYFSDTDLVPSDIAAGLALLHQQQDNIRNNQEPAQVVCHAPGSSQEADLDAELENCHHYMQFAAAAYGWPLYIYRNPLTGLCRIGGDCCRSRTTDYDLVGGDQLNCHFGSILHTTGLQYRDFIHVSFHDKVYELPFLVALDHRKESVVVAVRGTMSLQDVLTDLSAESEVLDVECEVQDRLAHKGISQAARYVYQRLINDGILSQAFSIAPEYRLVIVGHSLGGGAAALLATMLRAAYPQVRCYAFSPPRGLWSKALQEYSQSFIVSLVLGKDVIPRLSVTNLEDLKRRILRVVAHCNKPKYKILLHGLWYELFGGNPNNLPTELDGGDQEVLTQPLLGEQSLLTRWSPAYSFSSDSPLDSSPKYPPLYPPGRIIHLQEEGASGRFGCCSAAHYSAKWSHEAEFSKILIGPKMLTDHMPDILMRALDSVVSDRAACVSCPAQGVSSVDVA
MPTP counter: Rhodamine 123 counter-screen of mitochondrial pore hits; AID 624504; inhibition, % at 10 µM; shares compounds with MPTP block; isolated mitochondria, membrane potential, Rhodamine 123 fluorescence; hit rate 78% among 5,000; in the data active = inhibition above about 22%;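 note: 0% = DMSO vehicle and 100% = positive control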
MPTP abs DR: dose response confirmation of mitochondrial permeability transition pore inhibitors; shares compounds with MPTP block; isolated mitochondria swelling, absorbance; IC50, µM; hit rate 58% among 780; in the data active = IC50 below about 20 µM
MPTP cs DR: counter-screen for mitochondrial permeability transition pore inhibitors, dose response; hit rate 49% among 780; shares compounds with MPTP block; isolated mitochondria counterscreen, fluorescence read-out; IC50, µM; in the data active = IC50 below about 80 µM
Numbers without * were called inactive; i = inactive; . = no result shown.

SMILES	MPTP block	TAAR1 ag	GPR7 antagonist	TAAR1 antagonist	DAGLB inhibitor	MPTP counter	others
Cc1ccccc1Cn1c(C)c(C(=O)NCC(C)C)sc1=O	0	-1	.	-8	.	.
Cc1ccc(C(=O)NC2CCCCN(C)C2=O)c(C)c1 (stereo unspecified)	.	0	.	14	.	.
CCC/C=C/c1ccc(CN2C(C(C)C)C(=O)N(Cc3cn(Cc4ccco4)nn3)CCS2(=O)=O)cc1 (stereo unspecified)	0	3	.	-28	1	.
O=[N+]([O-])c1ccc(O)c(CSc2nnnn2-c2ccccc2)c1	78*	6	-4	11	0	93*
CCCc1ccc(-c2cc(C(=O)N3CCN(c4ccccn4)CC3)c3ccccc3n2)cc1	1	1	-25	15	-5	.
COC(=O)C1=C(C)N(Cc2ccc(C(F)(F)F)cc2)C(=NCc2ccc3c(c2)OCO3)NC1c1ccccc1 (stereo unspecified)	.	32	.	35	.	.
O=C(Cc1cccc(NC(=O)C2CCN(C(=O)C3CCCC3)CC2)c1)Nc1cccc(C(=O)N2CCOCC2)c1	0	0	.	4	1	.
C/C(=N\NC(=O)c1ccc(-n2cnnn2)cc1)c1ccc(Cl)cc1	1	0	.	20	0	.
Cc1cc(Cl)c(S(=O)(=O)N2CCN(c3ccc(F)cc3)CC2)cc1OCC(N)=O	-2	12	-5	-8	-2	.
O=[N+]([O-])c1ccc(O)c(/C=N/Nc2ccccc2Cl)c1	94*	11	-10	-8	7	91*
CC(C)(C)C(=O)NC(=S)NNC(=O)c1ccncc1	1	1	-8	14	-3	.
N#Cc1c(C(F)(F)F)cc(-c2cccc(Cl)c2)[nH]c1=O	94*	9	-8	-3	14	89*
c1csc(C2Nc3ccccc3-c3nc4ccccc4n32)c1 (stereo unspecified)	52*	0	0	17	-6	75*
O=C(Nc1cccc(F)c1)C1CCCCC1	-1	1	.	-1	-2	.
Cc1nc(SCc2nc3cc(Cl)c(F)cc3[nH]2)c2oc3ccccc3c2n1	63*	8	.	23	-4	80*
CCn1cc(CN2CCCC(C(=O)c3ccc(-c4ccccc4)cc3)C2)cn1 (stereo unspecified)	58*	10	1	-8	.	4	MPTP abs DR=19*;MPTP cs DR=26*
O=C(Nc1ccccc1N1CCN(C(=O)c2ccc(Cl)cc2)CC1)c1ccc(Br)cc1	6	6	-8	18	-6	.
Cc1c(C#N)c(NC(=O)c2cccc(Cl)c2)n(Cc2ccccc2)c1C	-1	-1	-11	33	2	.
COc1cc(OC)c(NC(=S)Nc2cc(Cl)cc(Cl)c2)cc1Cl	104*	13	5	24	-4	84*
CCOc1ccc2nc(NC(=O)CS(=O)(=O)c3ccccc3)sc2c1	-2	0	-8	10	3	.
CCOC(=O)c1c(NC(=O)CSc2nnc(-c3cccnc3)o2)sc(C(C)=O)c1C	75*	8	-2	-1	-2	7	MPTP abs DR=i;MPTP cs DR=13*
O=[N+]([O-])c1ccc(N=Nc2ccc(O)c3ccccc23)cc1	98*	.	.	.	16	79*
NC(=O)c1ccc(C(=O)N/N=C/c2cccc(Oc3ccccc3)c2)cc1	0	2	-7	-1	2	.
Cc1ccc(F)c(C(=O)N2CCCC(C)(C(=O)NS(=O)(=O)C3CC3)C2)c1F (stereo unspecified)	0	.	.	.	.	.
CC(C)NC(=O)OC[C@H]1O[C@H](C#Cc2ccc(C(C)(C)C)cc2)C=C[C@H]1O	.	-1	.	-22	.	.
SMILES	MPTP block	TAAR1 ag	GPR7 antagonist	TAAR1 antagonist	DAGLB inhibitor	MPTP counter	others
CC(NC(=S)NCc1ccc(F)cc1)C12CC3CC(CC(C3)C1)C2 (stereo unspecified)	80*	6	-12	19	-10	90*
Nc1nc2ccccc2cc1C(=O)NCc1ccc(Cl)cc1Cl	67*	.	.	.	.	97*
O=C(Cc1ccc(Cl)cc1)Nc1cccc(S(=O)(=O)Nc2ccccc2F)c1	60*	10	-3	4	-4	64*
O=C(Nc1ccccc1)Nc1nc(-c2ccccc2)cs1	85*	6	-5	16	-3	80*
CCCc1nc2ccccc2n1C(CCSC)C(=O)NC(C)(C)C (stereo unspecified)	2	-1	.	-16	.	.
C[C@@H](CN1CCC[C@H]1CN1C(N)=NC[C@@H]1Cc1ccccc1)N1C[C@@H](Cc2ccccc2)N(CCc2ccc(Cl)c(Cl)c2)C1=N	74*	.	.	.	5	8
O=C(NCc1ccc2c(c1)OCO2)C(=O)NC1CCCCC1	4	4	2	-21	-1	.
CC1(C)CC(N=Cc2c(O)n(Cc3ccc4c(c3)OCO4)c(=O)c3ccccc23)CC(C)(C)N1	53*	12	3	15	1	-22	MPTP abs DR=4.9*;MPTP cs DR=>80
CC1CC(C)CN(Cc2nc(N)nc(Nc3ccc4ccccc4c3)n2)C1 (stereo unspecified)	63*	11	-3	-7	0	-11	MPTP abs DR=>100;MPTP cs DR=>80
CCOC(=O)c1c(NC(=O)CSc2nnc(-c3ccccc3C)n2C)sc(C(C)=O)c1C	84*	8	-5	10	-2	67*
O=C(Nn1c(C2CCCCC2)nc2ccccc2c1=O)c1ccc(Cl)c([N+](=O)[O-])c1	72*	1	-16	-9	1	83*
O=C(NNC(=S)Nc1cccc(C(F)(F)F)c1)c1cccc(Cl)c1	94*	6	-5	-2	5	86*
CC(C)C[C@@H]1COc2cccc(NC3CC3)c2S(=O)(=O)N1	.	1	.	-11	.	.
Cc1ccc(C(=O)O/N=C2\CCSc3ccc(C)cc32)cc1	1	1	-8	23	-22	.
COc1ccc(N2CCN(C(=O)c3ccc(C)c(NC(=O)C4=C(C)OCCS4)c3)CC2)cc1	-2	3	-2	-2	-1	.
C#CCN(C[C@H]1[C@H](OC(=O)NCc2ccco2)[C@H](OC(=O)NCc2ccco2)C[C@@H](C(=O)OC)[C@H]1C(=O)OC)S(=O)(=O)c1ccc(C)cc1	0	6	.	24	0	.
CC(=O)C1=CCC(c2cccc3ccccc23)N(S(=O)(=O)c2ccc(C)cc2)C1 (stereo unspecified)	-1	0	.	-22	.	.
CCCCCCC1CC(CSC(=N)N)OC1=O (stereo unspecified)	91*	13	-4	-24	-1	-5	MPTP abs DR=i;MPTP cs DR=>80
S=C(Nc1ccc(Oc2ccccc2)cc1)NC1CCCCCC1	96*	5	0	24	-11	89*
CC(c1ccco1)N(C(=O)c1cc(Cl)cc(Cl)c1)c1ccccn1 (stereo unspecified)	-3	4	-15	-7	-1	.
O=C(Nc1ccc(Cl)cc1)c1cnc(-c2ccccc2)nc1-c1ccccc1	73*	6	-9	8	0	36*
CCN1CCN(C(=O)/C=C/c2ccc(C(C)C)cc2)CC1	0	1	.	-37	1	.
